Results reported in ChEMBL document CHEMBL2074359, “Structural requirements for determining the substrate affinity of peptide transporters PEPT1 and PEPT2” (Pflugers Arch, 2000).
Peptide text beside a SMILES is read from it.

Assays:
[1] = target: T1, Solute carrier family 15 member 2 (Rattus norvegicus, UniProt Q63424); test: TP_TRANSPORTER: inhibition of Gly-Sar uptake in PEPT2-expressing LLC-PK1 cells; format: functional, cell-based
T1 sequence (Q63424 whole entry): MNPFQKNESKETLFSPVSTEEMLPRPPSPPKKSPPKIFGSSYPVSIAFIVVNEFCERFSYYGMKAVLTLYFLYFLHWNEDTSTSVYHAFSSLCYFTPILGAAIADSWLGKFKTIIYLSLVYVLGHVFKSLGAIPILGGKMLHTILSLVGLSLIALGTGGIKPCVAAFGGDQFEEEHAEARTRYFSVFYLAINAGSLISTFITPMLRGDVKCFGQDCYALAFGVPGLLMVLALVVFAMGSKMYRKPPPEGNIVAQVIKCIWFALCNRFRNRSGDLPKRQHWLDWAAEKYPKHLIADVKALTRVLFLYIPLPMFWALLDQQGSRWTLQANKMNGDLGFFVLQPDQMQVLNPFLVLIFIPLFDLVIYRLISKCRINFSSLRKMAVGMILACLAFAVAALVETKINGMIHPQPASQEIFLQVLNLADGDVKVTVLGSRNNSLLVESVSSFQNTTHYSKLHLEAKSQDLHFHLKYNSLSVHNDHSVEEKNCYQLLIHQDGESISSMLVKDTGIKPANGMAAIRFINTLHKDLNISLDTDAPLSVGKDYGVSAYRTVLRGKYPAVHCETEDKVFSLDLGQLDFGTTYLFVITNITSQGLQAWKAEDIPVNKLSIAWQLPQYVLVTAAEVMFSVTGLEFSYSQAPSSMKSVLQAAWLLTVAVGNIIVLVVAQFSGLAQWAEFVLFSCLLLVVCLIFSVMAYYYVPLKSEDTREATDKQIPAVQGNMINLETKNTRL
How it was run: (§1)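 LLC-PK1 cells stably carrying rat PEPT2 cDNA, grown 6 days in DMEM with 10% FBS. Monolayers were incubated 15 min at 37°C with [14C]glycylsarcosine (20 µM, pH 6.0) alone or with inhibitor, mostly 1–10000 µM. Uptake was normalized to Bradford protein, with control as 100%. IC50 came from nonlinear regression and Ki from Cheng–Prusoff. Two monolayers per concentration, four for control.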

[2] = target: T2, Solute carrier family 15 member 1 (Rattus norvegicus, UniProt P51574); test: TP_TRANSPORTER: inhibition of Gly-Sar uptake in PEPT1-expressing LLC-PK1 cells; format: functional, cell-based
T2 sequence (P51574 whole entry): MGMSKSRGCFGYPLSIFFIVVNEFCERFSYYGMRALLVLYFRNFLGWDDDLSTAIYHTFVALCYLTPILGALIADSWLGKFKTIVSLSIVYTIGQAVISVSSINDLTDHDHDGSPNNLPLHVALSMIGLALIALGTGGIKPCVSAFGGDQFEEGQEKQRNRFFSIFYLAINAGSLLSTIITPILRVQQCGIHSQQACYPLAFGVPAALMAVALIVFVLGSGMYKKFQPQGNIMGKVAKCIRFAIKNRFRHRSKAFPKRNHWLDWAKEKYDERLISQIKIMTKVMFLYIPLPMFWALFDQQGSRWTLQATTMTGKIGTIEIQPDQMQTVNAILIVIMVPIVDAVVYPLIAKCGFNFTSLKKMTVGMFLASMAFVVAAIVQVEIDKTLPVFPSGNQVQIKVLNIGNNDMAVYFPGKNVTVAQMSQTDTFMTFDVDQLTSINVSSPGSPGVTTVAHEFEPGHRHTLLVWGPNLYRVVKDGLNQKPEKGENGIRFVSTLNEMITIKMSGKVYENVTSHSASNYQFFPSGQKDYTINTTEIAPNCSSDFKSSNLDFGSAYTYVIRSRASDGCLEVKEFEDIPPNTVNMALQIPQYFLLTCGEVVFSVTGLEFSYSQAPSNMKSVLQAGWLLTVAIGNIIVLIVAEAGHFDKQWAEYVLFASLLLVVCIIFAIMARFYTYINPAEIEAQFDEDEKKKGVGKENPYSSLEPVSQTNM
How it was run: as §1, with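 “PEPT1” for “PEPT2”, “10–20000” for “1–10000”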

SMILES	Ki [1] [µM]	Ki [2] [µM]
NCCCCCCCC(=O)O	7900	4400
N[C@@H](CC(=O)NCC(=O)O)C(=O)O	28000	> 50000
CNCC(=O)NCC(=O)O	2200	13000
NCCCC[C@H](NC(=O)[C@@H](N)CCCCN)C(=O)O	96	8000
CC(C)C[C@H](NC(=O)CN)C(=O)O	6	110
C[C@H](N)C(=O)Nc1ccc([N+](=O)[O-])cc1	29	61
N[C@@H](CC(=O)O)C(=O)N[C@@H](CC(=O)O)C(=O)O (H-Asp-Asp-OH)	150	990
N[C@@H](CC(=O)O)C(=O)NCC(=O)O (H-Asp-Gly-OH)	46	830
NCC(=O)N[C@@H](CC(N)=O)C(=O)O (H-Gly-Asn-OH)	22	270
NCC(=O)N[C@@H](CC(=O)O)C(=O)O (H-Gly-Asp-OH)	60	300
NCC(=O)NCC(=O)O (H-Gly-Gly-OH)	42	860
NCC(=O)NCC(=O)N[C@@H](Cc1ccccc1)C(=O)O (H-Gly-Gly-Phe-OH)	29	610
NCC(=O)N[C@@H](Cc1c[nH]cn1)C(=O)O (H-Gly-His-OH)	39	1400
CC(C)C[C@H](NC(=O)CN)C(=O)N[C@@H](Cc1ccc(O)cc1)C(=O)O (H-Gly-Leu-Tyr-OH)	8	190
NCCCC[C@H](NC(=O)CN)C(=O)O (H-Gly-Lys-OH)	210	2200
NCC(=O)N[C@@H](Cc1ccccc1)C(=O)O (H-Gly-Phe-OH)	8	170
NCC(=O)N[C@@H](Cc1c[nH]c2ccccc12)C(=O)O (H-Gly-Trp-OH)	7	1400
NCC(=O)N[C@@H](Cc1ccc(O)cc1)C(=O)O (H-Gly-Tyr-OH)	14	210
NCCCC[C@H](N)C(=O)NCC(=O)O (H-Lys-Gly-OH)	21	910
CSCC[C@H](N)C(=O)N[C@@H](C)C(=O)O (H-Met-Ala-OH)	17	150
N[C@@H](Cc1ccccc1)C(=O)NCC(=O)O (H-Phe-Gly-OH)	7	220
O=C(O)CNC(=O)[C@@H]1CCCN1 (H-Pro-Gly-OH)	2000	13000
CSCC[C@H](NC=O)C(=O)N[C@@H](C)C(=O)O (HELM PEPTIDE1{[O=C[*:2]].M.A}$$$$V2.0)	10000	24000
NCC(=O)CCC(=O)O [AMINOLEVULINIC ACID]	230	2200
NCCC(=O)N[C@@H](Cc1cnc[nH]1)C(=O)O [CARNOSINE]	66	8000
NCC(=O)NCC(=O)NCC(=O)O [GLYCYLGLYCYLGLYCINE]	160	1300
CC(C)C[C@H](NC(=O)[C@@H](O)[C@H](N)Cc1ccccc1)C(=O)O [UBENIMEX]	18	1500
